Assay results taken from ChEMBL document CHEMBL5058577, “EUbOPEN Chemogenomics Library 2 (Multiplex)” (2022).

System: Fibroblast
Assay: Multiplex assay against human fibroblast
Assay type: toxicity, cell-based
How it was run: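 Phenotypes for tubulin, mitochondrial mass and membrane permeability are expressed as per cents of healthy-nucleus cells. Cells were stained live at seeding with Hoechst33342, BioTracker Green Microtubule Cytoskeleton Dye, MitoTracker Red and Annexin V Alexa Fluor 680, then imaged after compound addition on a CQ1 microscope at 37°C and 5% CO2. Machine-learning gating in CellPathfinder separated Hoechst high-intensity objects from normal cells, divided normal cells by nuclear state (healthy, pyknosed, fragmented) and divided pyknosed cells into mitotic or apoptotic.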

[1] = 12 h, 1 µM, compound concentration 1 uM, replicate 1
[2] = 12 h, 1 µM, compound concentration 1 uM, replicate 2
[3] = 12 h, 10 µM, compound concentration 10 uM, replicate 1
[4] = 12 h, 10 µM, compound concentration 10 uM, replicate 2
[5] = 24 h, 1 µM, compound concentration 1 uM, replicate 1
[6] = 24 h, 1 µM, compound concentration 1 uM, replicate 2
[7] = 24 h, 10 µM, compound concentration 10 uM, replicate 1
[8] = 24 h, 10 µM, compound concentration 10 uM, replicate 2
[9] = 48 h, 1 µM, compound concentration 1 uM, replicate 1
[10] = 48 h, 1 µM, compound concentration 1 uM, replicate 2
[11] = 48 h, 10 µM, compound concentration 10 uM, replicate 1
[12] = 48 h, 10 µM, compound concentration 10 uM, replicate 2

O=C(O)CCC/C=C\CC1C(O)CC(O)C1/C=C/C(O)COc1cccc(Cl)c1 (centres undefined) [CLOPROSTENOL]
Population Apoptotic (%) [1]: 41%
Population Fragmented Nuclei (%) [1]: 15%
Population Healthy Nuclei (%) [1]: 68%
Population Hoechst High Intensity Objects (%) [1]: 0%
Population Membrane Permeable-Phenotype (%) [1]: 0%
Population Mitochondria Different-Phenotype (%) [1]: 2%
Population Mitotic Cells (%) [1]: 58%
Population Normal (%) [1]: 100%
Population Pyknosed Nuclei (%) [1]: 15%
Population Tubulin-Different-Phenotype (%) [1]: 22%
Total Cell Count [1]: 153
Population Apoptotic (%) [2]: 20%
Population Fragmented Nuclei (%) [2]: 22%
Population Healthy Nuclei (%) [2]: 52%
Population Hoechst High Intensity Objects (%) [2]: 2%
Population Membrane Permeable-Phenotype (%) [2]: 8%
Population Mitotic Cells (%) [2]: 80%
Population Normal (%) [2]: 97%
Population Pyknosed Nuclei (%) [2]: 25%
Population Tubulin-Different-Phenotype (%) [2]: 52%
Total Cell Count [2]: 141
Population Apoptotic (%) [3]: 38%
Population Fragmented Nuclei (%) [3]: 23%
Population Healthy Nuclei (%) [3]: 58%
Population Hoechst High Intensity Objects (%) [3]: 12%
Population Membrane Permeable-Phenotype (%) [3]: 0%
Population Mitochondria Different-Phenotype (%) [3]: 4%
Population Mitotic Cells (%) [3]: 61%
Population Normal (%) [3]: 87%
Population Pyknosed Nuclei (%) [3]: 18%
Population Tubulin-Different-Phenotype (%) [3]: 31%
Total Cell Count [3]: 212
Population Apoptotic (%) [4]: 23%
Population Healthy Nuclei (%) [4]: 43%
Population Hoechst High Intensity Objects (%) [4]: 4%
Population Membrane Permeable-Phenotype (%) [4]: 11%
Population Mitochondria Different-Phenotype (%) [4]: 9%
Population Mitotic Cells (%) [4]: 76%
Population Normal (%) [4]: 95%
Population Pyknosed Nuclei (%) [4]: 34%
Population Tubulin-Different-Phenotype (%) [4]: 53%
Total Cell Count [4]: 105
Population Apoptotic (%) [5]: 41%
Population Fragmented Nuclei (%) [5]: 19%
Population Healthy Nuclei (%) [5]: 62%
Population Hoechst High Intensity Objects (%) [5]: 0%
Population Membrane Permeable-Phenotype (%) [5]: 1%
Population Mitochondria Different-Phenotype (%) [5]: 3%
Population Mitotic Cells (%) [5]: 58%
Population Normal (%) [5]: 99%
Population Pyknosed Nuclei (%) [5]: 18%
Population Tubulin-Different-Phenotype (%) [5]: 26%
Total Cell Count [5]: 161
Population Apoptotic (%) [6]: 18%
Population Fragmented Nuclei (%) [6]: 27%
Population Healthy Nuclei (%) [6]: 49%
Population Hoechst High Intensity Objects (%) [6]: 3%
Population Membrane Permeable-Phenotype (%) [6]: 7%
Population Mitochondria Different-Phenotype (%) [6]: 5%
Population Mitotic Cells (%) [6]: 81%
Population Normal (%) [6]: 96%
Population Pyknosed Nuclei (%) [6]: 23%
Population Tubulin-Different-Phenotype (%) [6]: 53%
Total Cell Count [6]: 144
Population Apoptotic (%) [7]: 41%
Population Fragmented Nuclei (%) [7]: 24%
Population Healthy Nuclei (%) [7]: 57%
Population Hoechst High Intensity Objects (%) [7]: 12%
Population Membrane Permeable-Phenotype (%) [7]: 2%
Population Mitochondria Different-Phenotype (%) [7]: 3%
Population Mitotic Cells (%) [7]: 58%
Population Normal (%) [7]: 87%
Population Pyknosed Nuclei (%) [7]: 18%
Population Tubulin-Different-Phenotype (%) [7]: 24%
Total Cell Count [7]: 218
Population Apoptotic (%) [8]: 59%
Population Fragmented Nuclei (%) [8]: 28%
Population Healthy Nuclei (%) [8]: 50%
Population Hoechst High Intensity Objects (%) [8]: 3%
Population Membrane Permeable-Phenotype (%) [8]: 7%
Population Mitotic Cells (%) [8]: 40%
Population Normal (%) [8]: 96%
Population Pyknosed Nuclei (%) [8]: 21%
Population Tubulin-Different-Phenotype (%) [8]: 57%
Total Cell Count [8]: 107
Population Apoptotic (%) [9]: 65%
Population Fragmented Nuclei (%) [9]: 21%
Population Healthy Nuclei (%) [9]: 59%
Population Hoechst High Intensity Objects (%) [9]: 2%
Population Membrane Permeable-Phenotype (%) [9]: 2%
Population Mitochondria Different-Phenotype (%) [9]: 2%
Population Mitotic Cells (%) [9]: 34%
Population Normal (%) [9]: 97%
Population Pyknosed Nuclei (%) [9]: 19%
Population Tubulin-Different-Phenotype (%) [9]: 25%
Total Cell Count [9]: 156
Population Apoptotic (%) [10]: 36%
Population Fragmented Nuclei (%) [10]: 37%
Population Healthy Nuclei (%) [10]: 43%
Population Hoechst High Intensity Objects (%) [10]: 3%
Population Membrane Permeable-Phenotype (%) [10]: 12%
Population Mitochondria Different-Phenotype (%) [10]: 10%
Population Mitotic Cells (%) [10]: 64%
Population Normal (%) [10]: 96%
Population Pyknosed Nuclei (%) [10]: 18%
Population Tubulin-Different-Phenotype (%) [10]: 63%
Total Cell Count [10]: 137
Population Apoptotic (%) [11]: 46%
Population Fragmented Nuclei (%) [11]: 25%
Population Healthy Nuclei (%) [11]: 57%
Population Hoechst High Intensity Objects (%) [11]: 13%
Population Membrane Permeable-Phenotype (%) [11]: 0%
Population Mitochondria Different-Phenotype (%) [11]: 2%
Population Mitotic Cells (%) [11]: 53%
Population Normal (%) [11]: 86%
Population Pyknosed Nuclei (%) [11]: 16%
Population Tubulin-Different-Phenotype (%) [11]: 30%
Total Cell Count [11]: 205
Population Apoptotic (%) [12]: 55%
Population Fragmented Nuclei (%) [12]: 41%
Population Healthy Nuclei (%) [12]: 49%
Population Hoechst High Intensity Objects (%) [12]: 8%
Population Membrane Permeable-Phenotype (%) [12]: 4%
Population Mitochondria Different-Phenotype (%) [12]: 4%
Population Mitotic Cells (%) [12]: 44%
Population Normal (%) [12]: 91%
Population Pyknosed Nuclei (%) [12]: 9%
Population Tubulin-Different-Phenotype (%) [12]: 61%
Total Cell Count [12]: 108
